From ChEMBL document CHEMBL3751709, “Concise Synthesis of Spergualin-Inspired Molecules With Broad-Spectrum Antibiotic Activity” (2015)
≈ marks a conversion by molar mass, not a printed value. Calls of active or inactive are those of the source. No cut-off for these calls is given here.

Key:
Assay type in all cases: functional
[1] = tested on: Escherichia coli; experiment: Antimicrobial activity against Escherichia coli K-12 MG1655 after 24 hrs by double dilution method
In short: (§1)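 Double (2-fold) dilution series added to inoculum at OD600 0.1, giving final 256 to 2 μg/mL. H. influenzae was scraped from agar into supplemented BHI medium. Other strains were diluted from an overnight LB culture (37 °C, 200 rpm) into LB. Plates were covered and shaken at 200 rpm, 37 °C, for 24 h before MIC was read. At least two runs in triplicate.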

[2] = tested on: Bacillus cereus; experiment: Antimicrobial activity against Bacillus cereus ATCC 11778 after 24 hrs by double dilution method; in short: as §1
[3] = tested on: Haemophilus influenzae; experiment: Antimicrobial activity against Haemophilus influenzae ATCC 51907 after 24 hrs by double dilution method; in short: as §1
[4] = tested on: Bacillus anthracis; experiment: Antimicrobial activity against Bacillus anthracis 34F2 Sterne after 24 hrs by double dilution method
[5] = tested on: Bacillus subtilis; experiment: Antimicrobial activity against Bacillus subtilis 168 after 24 hrs by double dilution method; in short: as §1
[6] = tested on: Staphylococcus aureus; experiment: Antimicrobial activity against Staphylococcus aureus RN4220 after 24 hrs by double dilution method; in short: as §1
[7] = tested on: Staphylococcus aureus; experiment: Bactericidal activity against Staphylococcus aureus RN4220 8 to 16 ug/ml at after 4 to 24 hrs by time kill assay
In short: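 Time-kill: 5 mL S. aureus cultures at OD600 0.1 were treated with compound (final 8 to 16 μg/mL) or DMSO. 100 μL was sampled at 0, 4 and 24 h, serially diluted 10-fold in sterile PBS, and 2 μL spotted on LB agar to count CFUs.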

Row | SMILES | MIC ([1]; K-12 MG1655, 24 h) [µg/mL] | MIC ([2]; ATCC 11778, 24 h) [µg/mL] | MIC ([3]; ATCC 51907, 24 h) [µg/mL] | MIC [4] | MIC ([5]; subsp. subtilis str. 168, 24 h) [µg/mL] | MIC ([6]; RN4220, 24 h) [µg/mL] | MIC [1] | MIC [2] | MIC [3] | MIC ([5]; subsp. subtilis str. 168) | MIC [6] | Activity [1] | Activity [2] | Activity [7] [log10CFU] | Activity [3] | Activity [4] | Activity ([5]; subsp. subtilis str. 168) | Activity [6]
1 | N#Cc1ccc(C(=O)N(CCCc2ccccc2)CC(=O)N2CCNCC2)cc1 | > 128 | > 128 | > 128 | > 128 µg/mL | > 128 | > 128 |  |  |  |  |  |  |  |  |  |  |  | 
2 | NCCCCNCCCN |  |  |  | inactive |  |  | inactive | inactive | inactive | inactive | inactive |  |  |  |  |  |  | 
3 | NCc1ccccc1 |  |  |  | inactive |  |  | inactive | inactive | inactive | inactive | inactive |  |  |  |  |  |  | 
4 | O=C(O)CCS |  |  |  | inactive |  |  | inactive | inactive | inactive | inactive | inactive |  |  |  |  |  |  | 
5 | CCCC(=O)N(Cc1ccccc1)C(C(=O)NCCCCN)c1ccc(Br)cc1 (stereo not drawn) | 256 (≈ 556 µM) | 32 (≈ 69.5 µM) | 64 (≈ 139 µM) | 32 µg/mL (≈ 69.5 µM) | 16 (≈ 34.8 µM) | 32 (≈ 69.5 µM) |  |  |  |  |  |  |  |  |  |  |  | 
6 | O=Cc1ccc(Br)cc1 |  |  |  | inactive |  |  | inactive | inactive | inactive | inactive | inactive |  |  |  |  |  |  | 
7 | NCCCCNC(=O)C(c1ccc(Br)cc1)N(Cc1ccccc1)C(=O)CCS (stereo not drawn) | 32 (≈ 66.9 µM) | 8 (≈ 16.7 µM) | 16 (≈ 33.4 µM) | 4 µg/mL (≈ 8.36 µM) | 4 (≈ 8.36 µM) | 8 (≈ 16.7 µM) |  |  |  |  |  | Dose-dependent effect | Dose-dependent effect | >3 | Dose-dependent effect | Dose-dependent effect | Dose-dependent effect | Dose-dependent effect
8 | CCC(C)C(=O)NCC(=O)N1CCN(Cc2ccccc2)CC1 (stereo not drawn) | > 128 | > 128 | > 128 | > 128 µg/mL | > 128 | > 128 |  |  |  |  |  |  |  |  |  |  |  | 
9 | N=C(N)NCCCC[C@H](O)CC(=O)N[C@@H](O)C(=O)NCCCCNCCCN | 50 (≈ 124 µM) | 50 (≈ 124 µM) |  | 12.5 µg/mL (≈ 31 µM) | 6.25 (≈ 15.5 µM) | 6.25 (≈ 15.5 µM) |  |  |  |  |  |  |  |  |  |  |  | 
10 | CC(C)C1CCC(C(=O)NCC(=O)NCc2ccccc2)CC1 (stereo not drawn) | > 128 | > 128 | > 128 | > 128 µg/mL | > 128 | > 128 |  |  |  |  |  |  |  |  |  |  |  | 
11 | CN(C)[C@@H]1C(O)=C(C(N)=O)C(=O)[C@@]2(O)C(O)=C3C(=O)c4c(O)cccc4[C@@](C)(O)[C@H]3C[C@@H]12 [TETRACYCLINE] | < 2 | < 2 | < 2 | < 2 µg/mL | < 2 | < 2 |  |  |  |  |  |  |  |  |  |  |  | 
12 | CC(C)SCC(=O)NCC(=O)NCc1ccccc1 | > 128 | > 128 | > 128 | > 128 µg/mL | > 128 | > 128 |  |  |  |  |  |  |  |  |  |  |  | 
